Data on 24 compounds can be found in ChEMBL document CHEMBL1140839, “Carbamate-appended N-alkylsulfonamides as inhibitors of gamma-secretase” (Bioorg Med Chem Lett, 2008).

As usually defined, the IC50 is the concentration that gives 50% inhibition.

Data set [1] deals with Gamma-secretase. Briefly: Inhibition of gamma secretase in human H4 cells assessed as reduction in amyloid beta40 level by ELISA. The data set is classed as cell-based. A digest of the protocol: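 Cells were plated and allowed to attach, then the medium was replaced with Ultraculture containing compound at 1% final DMSO. After overnight incubation, Aβ40 in the conditioned medium was measured by sandwich ELISA (C-terminal Aβ40-specific capture antibody, HRP-labelled N-terminal Aβ antibody for detection). IC50 values are means of two experiments, each with 12 concentrations; intra-assay variance was <10%.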
For orientation: ELISA stands for enzyme-linked immunosorbent assay.

Data set [2] deals with Mus musculus. Briefly: Reduction in amyloid beta level in Tg2576 mouse brain at 200 umol/kg, po after 3 hrs. The data set is classed as functional. The arrangement: scale not given: the % may be the effect or the level left. Put shortly: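 Tg2576 (βAPP-Swedish) transgenic mice received one oral dose of 200 μmol/kg. Brain Aβ was measured 3 h later and expressed as % reduction.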

The nature of data set [3]: Drug level in Tg2576 mouse plasma at 200 umol/kg, po after 3 hrs. Format: ADME, organism-based. The settings on record: read-out: Drug uptake. Put shortly:
(§1)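 Tg2576 (βAPP-Swedish) transgenic mice received one oral dose of 200 μmol/kg. Plasma and brain drug concentrations (nM) were measured 3 h after dosing and reported as mean ± error.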

The nature of data set [4]: Drug level in Tg2576 mouse brain at 200 umol/kg, po after 3 hrs. Format: ADME, organism-based. The conditions noted are these: read-out: Drug uptake. Put shortly: as §1

Active and inactive are the calls of the source. No cut-off for these calls is given here.

On to `C[C@H](COC(=O)NCCCn1ncnn1)N(c1cc(Cl)ccc1CO)S(=O)(=O)c1ccc(Cl)cc1`, for which the half-inhibitory concentration (IC50) in data set [1] worked out at 2.1 nM.

As to `C[C@H](COC(=O)N(C)CCCn1ccnc1)N(c1cc(Cl)ccc1Cl)S(=O)(=O)c1ccc(Cl)cc1`, the 50% inhibitory concentration (IC50) in data set [1] was found to be 0.48 nM.

Take `C[C@H](COC(=O)N1CCCC1)N(c1cc(Cl)ccc1CO)S(=O)(=O)c1ccc(Cl)cc1`: the IC50 in data set [1] amounted to 1.8 nM.

As to `C[C@H](COC(=O)NCCCn1ccnc1)N(c1cc(Cl)ccc1F)S(=O)(=O)c1ccc(Cl)cc1`, the IC50 in data set [1] was found to be 0.66 nM.

As to `C[C@H](COC(=O)NCCn1ccnc1)N(c1cc(Cl)ccc1CO)S(=O)(=O)c1ccc(Cl)cc1`, the IC50 in data set [1] is 0.93 nM.

With `C[C@H](CCOC(=O)NCCCn1ccnc1)N(c1cc(Cl)ccc1CO)S(=O)(=O)c1ccc(Cl)cc1`, in data set [1], the IC50 stood at 7.7 nM.

Consider `C[C@H](COC(=O)NC(C)(C)C)N(c1cc(Cl)ccc1CO)S(=O)(=O)c1ccc(Cl)cc1`, for which, in data set [1], the IC50 is 12 nM.

Consider `CCN(CC)C(=O)OC[C@@H](C)N(c1cc(Cl)ccc1CO)S(=O)(=O)c1ccc(Cl)cc1`, for which the IC50 in data set [1] was determined as 18 nM.

In data set [2], `C[C@H](CCCn1cnnn1)N(c1cc(Cl)ccc1CO)S(=O)(=O)c1ccc(Cl)cc1` showed an Activity of 41%.

On to `C[C@H](COC(=O)NCCCn1ccnc1)N(c1cc(Cl)ccc1Cl)S(=O)(=O)c1ccc(Cl)cc1`, for which the IC50 in data set [1] came to 0.41 nM.

In data set [2], `C[C@H](CCCN(C)S(C)(=O)=O)N(c1cc(Cl)ccc1CO)S(=O)(=O)c1ccc(Cl)cc1` gave an Activity of 27%.

Regarding `CCN(CCCn1ccnc1)C(=O)OC[C@@H](C)N(c1cc(Cl)ccc1CO)S(=O)(=O)c1ccc(Cl)cc1`, the Activity in data set [2] was determined as 15%. Moreover, the concentration at 3 h is 0.73 µM in data set [3] and 0.227 µM in data set [4]. Besides, in data set [1], the IC50 was found to be 0.06 nM.

In the case of `CCCNC(=O)OC[C@@H](C)N(c1cc(Cl)ccc1CO)S(=O)(=O)c1ccc(Cl)cc1`, the 50% inhibitory concentration (IC50) in data set [1] turned out to be 10 nM.

With `CC(C)NC(=O)OC[C@@H](C)N(c1cc(Cl)ccc1CO)S(=O)(=O)c1ccc(Cl)cc1`, in data set [1], the IC50 came out at 12 nM.

As for `CNC(=O)OC[C@@H](C)N(c1cc(Cl)ccc1CO)S(=O)(=O)c1ccc(Cl)cc1`, the half-inhibitory concentration (IC50) in data set [1] came to 15 nM.

Regarding `C[C@H](COC(=O)NC1CCCCC1)N(c1cc(Cl)ccc1CO)S(=O)(=O)c1ccc(Cl)cc1`, the half-maximal inhibitory concentration (IC50) in data set [1] came to 5.6 nM.

In turn, `CCN(CCCn1ccnc1)C(=O)OC[C@@H](C)N(c1cc(Cl)ccc1Cl)S(=O)(=O)c1ccc(Cl)cc1` registered an Activity in data set [2] of 50%. For the same compound, the concentration at 3 h in data set [3] stood at 98.9 µM; in data set [4], 41.2 µM. In addition, the IC50 in data set [1] was found to be 0.27 nM.

Turning to `CCNC(=O)OC[C@@H](C)N(c1cc(Cl)ccc1CO)S(=O)(=O)c1ccc(Cl)cc1`, in data set [1], the IC50 is 10 nM.

In the case of `C[C@H](CCOC(=O)NCCn1ccnc1)N(c1cc(Cl)ccc1CO)S(=O)(=O)c1ccc(Cl)cc1`, the IC50 in data set [1] was 4 nM.

Regarding `CC(C)N(CCCn1ccnc1)C(=O)OC[C@@H](C)N(c1cc(Cl)ccc1CO)S(=O)(=O)c1ccc(Cl)cc1`, the 50% inhibitory concentration (IC50) in data set [1] was 19 nM.

Regarding `C[C@H](COC(=O)NCCCn1ccnc1)N(c1cc(Cl)ccc1CO)S(=O)(=O)c1ccc(Cl)cc1`, in data set [1], the 50% inhibitory concentration (IC50) is 2.3 nM.

As to `CCC(C)NC(=O)OC[C@@H](C)N(c1cc(Cl)ccc1CO)S(=O)(=O)c1ccc(Cl)cc1` (stereo partly drawn), the 50% inhibitory concentration (IC50) in data set [1] came to 15 nM.

`C[C@H](COC(=O)N(CCCn1ccnc1)CC1CC1)N(c1cc(Cl)ccc1CO)S(=O)(=O)c1ccc(Cl)cc1`: the result in data set [2] was inactive. The figures for the concentration at 3 h in data set [3] and in data set [4] were 6.83 µM and 0.859 µM, respectively. In data set [1], the 50% inhibitory concentration (IC50) is 0.06 nM.

In the case of `C[C@H](COC(=O)NCCCn1ccnc1)N(c1cc(F)ccc1F)S(=O)(=O)c1ccc(Cl)cc1`, the IC50 in data set [1] turned out to be 1.2 nM.
